# Kir21 block = inhibitors of mouse Kir2.1 inward-rectifier potassium channel; P35561; HEK293-Kir2.1, FluxOR thallium flux fluorescence; stronger effect = lower value; B-score at 10 µM; actives 0.85% (n = 310,000);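 active means fluorescence ratio B-score at or below minus 3 SD of library scores, with starting-brightness B-score within 2 SD, cut at about -4.2 in these data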;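 further: channel flux triggered by added potassium and thallium sulfate stimulus; B-score of peak minus minimum fluorescence over baseline after thallium stimulus; more negative B-score means stronger Kir2.1 block with less thallium influx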
# Target sequence (P35561 whole entry, looked up): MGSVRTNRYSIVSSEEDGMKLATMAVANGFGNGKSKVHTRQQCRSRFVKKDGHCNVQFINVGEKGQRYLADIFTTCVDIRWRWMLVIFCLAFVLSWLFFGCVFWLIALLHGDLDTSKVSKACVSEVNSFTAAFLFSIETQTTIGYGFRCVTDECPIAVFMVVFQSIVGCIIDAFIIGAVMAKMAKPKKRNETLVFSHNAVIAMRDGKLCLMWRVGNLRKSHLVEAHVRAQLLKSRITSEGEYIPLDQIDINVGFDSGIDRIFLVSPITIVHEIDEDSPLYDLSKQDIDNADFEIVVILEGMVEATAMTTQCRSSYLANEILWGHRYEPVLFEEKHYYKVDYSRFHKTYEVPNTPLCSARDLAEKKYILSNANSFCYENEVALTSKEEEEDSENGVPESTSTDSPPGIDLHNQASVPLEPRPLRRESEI
# TRPC4 block = blocks the mouse TRPC4 cation channel. actives 0.39% (n = 300,000). HEK293 TRPC4beta/mu-opioid, DAMGO-evoked Fluo4 calcium flux; stronger effect = lower value. B-score at 10 µM. AID 2247;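 active means B-score over 3 SD under the library average, no early fluorescence shift, positive overall ratio signal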
#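 Assay system: HEK293 cells with stable TRPC4beta plus mu-opioid receptor expression. Dosing: single dose. Measured by: Fluo4 Ca2+ flux fluorescence. Also added: DAMGO in two steps, submaximal then maximal. Read-out: B score from integrated Fluo4 fluorescence ratio.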
# TRPC4 act = TRPC4 (mouse) channel activation; HEK293 TRPC4beta/mu-opioid, Fluo4 calcium fluorescence; stronger effect = higher value; actives 0.49% (n = 310,000); B-score at 10 µM;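 active means B-score above 5 SD of library B-scores, and initial fluorescence ratio not above library mean plus 5 SD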;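 further: positive B-score marks a calcium rise read as TRPC4 activation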
#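 System – HEK293 cells stably co-expressing mouse TRPC4beta and mu-opioid receptor · Signal – Fluo4 calcium-sensitive dye fluorescence, kinetic, 1 Hz baseline · Benchmarks – buffer (low) and maximal DAMGO (high) · Read-out – B score of integrated fluorescence ratio per well · Incubation – dye loading 45 min room temperature, 110 s kinetic read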
# TRPC4 PAM = allosteric potentiators of mouse TRPC4 channel; HEK293 TRPC4beta/mu-opioid, DAMGO EC20, Fluo-4 Ca2+ flux; stronger effect = higher value; B-score at 10 µM; actives 0.42% (n = 310,000);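 active means B-score of calcium response area above 5 SD of library B-scores, with initial fluorescence ratio within 5 SD of library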;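 further: B-score of integrated fluorescence ratio over time as area under calcium response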
# TRPC6 inhibitor = blocks the mouse TRPC6 cation channel; B-score at 10 µM; HEK293-TRPC6, membrane potential dye, ACh-evoked depolarization; stronger effect = lower value; actives 1.1% (n = 310,000); Q61143; AID 2553;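 active means B-score under library mean minus 3 SD, initial fluorescence not abnormally high, positive integrated signal ratio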;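 further: B-score derived from integrated fluorescence ratio over the kinetic read; more negative B-score means stronger inhibition of depolarization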
# TRPC6 activator = activators of mouse TRPC6 channel; Q61143; HEK293-TRPC6 membrane potential dye fluorescence; stronger effect = higher value; B-score at 10 µM; actives 0.13% (n = 310,000); AID 2550;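 active means B-score of the integrated fluorescence ratio above library mean plus 3 SD, and starting fluorescence ratio within library mean plus 5 SD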;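 further: higher score means more depolarization so channel activation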
# TRPC4 sel inh 2 = second check of whether TRPC6 inhibitors also affect mouse TRPC4 | HEK293 TRPC4/MOR, membrane potential dye fluorescence; channel activated by saturating DAMGO dose | inhibition, % at 10 µM | actives 42% (n = 920) | shares compounds with TRPC6 inhibitor;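 active means compounds whose fluorescence signal differed from control wells by over 3 SD, either direction, in both duplicate plates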
# TRPC4 spec = mouse TRPC4 off-target activity of TRPC6 inhibitors; shares compounds with TRPC6 inhibitor; HEK293 TRPC4/mu-opioid, membrane potential fluorescence; activity change, negative = inhibition, % at 10 µM; actives 61% (n = 920);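 active means rise or fall in signal beyond 3 SD of buffer-only wells in both replicate plates, either sign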;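 further: integrated kinetic ratio of fluorescence range over baseline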
# HEK293 MPD ctr 2-1 = second counter-screen for TRPC6 inhibitors: parental HEK293 cells | shares compounds with TRPC6 inhibitor | parental HEK293 membrane potential dye fluorescence; maximal acetylcholine challenge after compound addition | signal change vs control, % at 10 µM | actives 31% (n = 920) | AID 2779;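 active means membrane potential signal moving either way by over 3 SD of the maximum-effect control, in both duplicate plates, meaning non-specific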
# HEK293 MPD ctr-1 = counter-screen for TRPC6 inhibitors: effect in parental HEK293 cells | membrane potential signal change, % at 10 µM | AID 2780 | shares compounds with TRPC6 inhibitor | parental HEK293 membrane potential dye fluorescence | actives 60% (n = 920);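 active means membrane potential signal shifting up or down by more than 3 SD of buffer-only wells, on both duplicate plates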
# HEK293 MPD ctr-2 = counter-screen for TRPC6 modulators: effect in parental HEK293 cells; shares compounds with TRPC6 inhibitor; membrane potential dye fluorescence; membrane potential signal change, % at 10 µM; actives 51% (n = 2,400); AID 488924;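 active means membrane potential signal moves up or down beyond 5 SD from buffer-only wells, on both duplicate plates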
# HEK293 MPD ctr 2-2 = second counter-screen for TRPC6 modulators: effect in parental HEK293 cells. shares compounds with TRPC6 inhibitor. membrane potential dye fluorescence; after compound, maximal acetylcholine stimulation. inhibition, % at 10 µM. actives 14% (n = 2,400);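 active means membrane potential signal drops by more than 5 SD from the mean control signal, in both duplicate plates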;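 further: plate controls were acetylcholine ECmax control wells for no effect and buffer only wells for full effect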
# TRPC4/MOR mod = selectivity of TRPC6 modulators against mouse TRPC4; actives 69% (n = 2,400); AID 488927; percent change from control (negative = decrease, positive = increase), % at 10 µM; HEK293 TRPC4/mu-opioid, membrane potential fluorescence; shares compounds with TRPC6 inhibitor;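 active means membrane potential signal moved up or down beyond 5 SD of buffer control wells, in both duplicate plates, actives on both sides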;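 further: plate controls were assay buffer wells for no effect and DAMGO maximal-effect wells for full effect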
# TRPC4 ctr inh 2 = mouse TRPC4 off-target activity of TRPC6 modulators, second screen; shares compounds with TRPC6 inhibitor; HEK293 TRPC4/mu-opioid, membrane potential dye fluorescence; stimulated with maximal-effect DAMGO; inhibition, % at 10 µM; actives 55% (n = 2,400); AID 488928;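 active means drop in membrane potential signal beyond 5 SD of the control wells in both duplicate plates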;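 further: TRPC4 counter screen for TRPC6 hits run under conditions tuned for TRPC6 not TRPC4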
# TRPC6 inh conf = mouse TRPC6 inhibitor confirmation | shares compounds with TRPC6 inhibitor | HEK293-TRPC6, membrane potential dye, ACh-evoked depolarization | actives 43% (n = 3,300) | inhibition, % at 10 µM;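 active means fluorescence ratio falls more than 5 SD below the full-stimulation control mean, in both duplicate runs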;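 further: integrated fluorescence ratio of peak minus minimum over baseline after agonist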
# TRPC6 act conf = confirmation of mouse TRPC6 activators. shares compounds with TRPC6 inhibitor. actives 11% (n = 2,800). AID 488961. HEK293-TRPC6 membrane potential dye fluorescence, FDSS. activation, % at 10 µM;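 active means ratio signal rise beyond 5 SD above unstimulated control wells' mean, seen in both duplicate runs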;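 further: plate controls were buffer EC0 wells for no effect and acetylcholine ECmax response for full effect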
# Numbers without * were called inactive; i = inactive; · = not tested or not shown. Hits are enriched below; roughly 2.9% of the tested compounds scored in any of these assays.
SMILES,Kir21 block,TRPC4 block,TRPC4 act,TRPC4 PAM,TRPC6 inhibitor,TRPC6 activator,HEK293 MPD ctr-2,HEK293 MPD ctr 2-2,TRPC4/MOR mod,TRPC4 ctr inh 2,TRPC6 inh conf,TRPC6 act conf,others
Cc1cc(-c2ccc(C)c(S(=O)(=O)N3CCN(c4ccc([N+](=O)[O-])cc4)CC3)c2)on1,-0.49,i,i,i,i,i,·,·,·,·,·,·,
Cc1c(OCC(=O)N2C[C@H]3C[C@@H](C2)c2cccc(=O)n2C3)ccc2c3c(c(=O)oc12)CCCC3,1.7,i,i,i,-7*,i,·,·,·,·,77%*,·,TRPC4 sel inh 2=i;TRPC4 spec=5.1%*;HEK293 MPD ctr 2-1=17%*;HEK293 MPD ctr-1=5.9%*
COc1ccccc1CC(=O)NC1CCCCCC1,0.79,i,i,i,i,i,·,·,·,·,·,·,
O=C(Nc1ccc(OC(F)F)cc1)c1cc(S(=O)(=O)N2CCOCC2)ccc1F,-0.45,i,i,i,i,i,·,·,·,·,·,·,
COc1ccccc1/C=C1\SC(=S)N(CCC(=O)N2CCN(C)CC2)C1=O,0.03,i,i,i,-5.3*,i,i,i,i,44%*,i,i,
COc1ccc(OC)c(Nc2cc(C(=O)NCCCN3CCOCC3)c3ccccc3n2)c1,-0.01,i,i,i,-5.5*,i,i,i,i,45%*,i,i,
Cc1ccc2nc3c(cc(C(=O)NCCc4ccccc4)c(=N)n3CCCN3CCOCC3)c(=O)n2c1,0.01,i,i,i,-6*,i,i,i,i,54%*,i,i,
CN1CCN(C(CNC(=O)C(=O)Nc2ccc3c(c2)OCO3)c2ccc(F)cc2)CC1 (stereo not drawn),-2.2,i,i,i,-6*,i,100%*,i,12%*,i,39%*,i,
Clc1cccc(-c2nnc(SC/C=C/c3ccccc3)n2Cc2ccco2)c1,-3.9,i,i,i,i,i,·,·,·,·,·,·,
O=C(CSc1nnc(CNc2ccc(F)cc2)n1CC1CCCO1)N1CCOCC1 (stereo not drawn),-1.4,i,i,i,i,i,·,·,·,·,·,·,
COc1ccc(-n2c(-c3ccc(Br)cc3)c[n+]3c2CCc2ccccc2-3)cc1,-5.9*,i,i,i,-5.3*,i,-150%*,i,18%*,62%*,i,i,
COc1ccccc1Nc1nc(N)nc(CN2CCC(Cc3ccccc3)CC2)n1,-2.7,i,i,i,-6.5*,i,100%*,i,i,84%*,47%*,·,
Cc1onc(-c2ccccc2)c1C(=O)NC(C)c1ccc2c(c1)OCO2 (stereo not drawn),-0.94,i,i,i,i,i,·,·,·,·,·,·,
CCOc1ccccc1NC(=O)CCS(=O)(=O)c1ccc(Br)cc1,-1.7,i,i,i,i,i,·,·,·,·,·,·,
N#Cc1c(NCCN)nc(-c2ccccc2)c2c1CCCC2,-6*,i,i,i,-6.2*,i,i,i,i,85%*,67%*,i,
CCCCN(CCCC)CCNC(=O)c1cn(CC)c2ccc(S(=O)(=O)N3CCCC3)cc2c1=O,0.03,i,i,i,-5*,i,i,i,i,50%*,i,i,
COc1ccc(/C=N/N=C/c2ccc(OC)c(OC)c2)cc1OC,0.6,i,i,i,i,i,·,·,·,·,·,·,
O=C1CC(N2CCN(C/C=C/c3ccccc3)CC2)C(=O)N1Cc1cccs1 (stereo not drawn),-0.53,i,i,i,i,i,·,·,·,·,·,·,
COc1ccc(OCc2nnc(SCC(=O)N3C(C)CCCC3C)o2)cc1 (stereo not drawn),-3.2,i,i,i,i,i,·,·,·,·,·,·,
CN(C)S(=O)(=O)c1ccc(C(=O)Nc2nnc(-c3ccc4c(c3)CCCC4)o2)cc1,-0.29,i,i,i,-5.6*,i,i,i,i,i,i,i,
O=C(COc1ccc(Cl)cc1Cl)NNC(=S)NCc1ccco1,-2.5,i,i,i,-5.4*,i,i,i,i,i,i,i,
Cc1cc(/C=C2\SC(=S)NC2=O)c(C)n1-c1cccc(O)c1,-2.7,i,i,i,i,14*,568%*,i,85%*,45%*,i,174%*,
CCOc1ccc(NC(=O)NNC(=O)C(C)Oc2ccccc2OC)cc1 (stereo not drawn),-0.73,i,i,i,i,i,·,·,·,·,·,·,
Nc1ccc(C(=O)N/N=C/c2cn(Cc3ccc(F)cc3)c3ccccc23)cc1,-2.6,i,i,i,i,i,·,·,·,·,·,·,
Nc1cccc(C(=O)N/N=C/c2ccsc2)c1,-0.24,i,i,i,i,i,·,·,·,·,·,·,
COc1ccccc1-n1cc(CN2CCN(CC(C)C)C(CCO)C2)cn1 (stereo not drawn),-1.1,i,i,i,i,i,·,·,·,·,·,·,
COc1ccc(N(C)S(=O)(=O)c2cccc(C(=O)NCC(c3ccco3)N3CCCC3)c2)cc1 (stereo not drawn),-0.04,i,i,i,i,i,·,·,·,·,·,·,
